A short description of data set [1]: Selectivity index, ratio of IC50 for human THP1 cells to IC50 for axenic amastigote stage of Leishmania infantum. In kind it is toxicity, cell-based, THP-1. Conditions: read-out: Ratio IC50. Summed up: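 SI computed as THP-1 IC50 (24 h PI-exclusion flow cytometry) divided by IC50 against L. infantum amastigotes.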
Data set [2] concerns Leishmania infantum. Description: Leishmanicidal activity against axenic amastigote stage of Leishmania infantum after 24 hrs by propidium iodide staining-based flow cytometric analysis. Type of data set: functional, organism-based. Summed up:
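Axenic amastigotes maintained at pH 5.4, 37 °C in medium with citric acid, sodium bicarbonate, MES, hemin and gentamicin; miltefosine and edelfosine as standards; at least three independent experiments; IC50 values.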

Data set [3] relates to THP-1. Nature of the data set: Cytotoxicity against human THP1 cells after 24 hrs by propidium iodide staining-based flow cytometric analysis. Type of data set: cell-based. Conditions: THP-1, 24 h. Summed up: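 THP-1 cells grown in RPMI-1640 with 10% heat-inactivated FCS, 1 mM HEPES, 2 mM glutamine, 1 mM pyruvate, pH 7.2, 37 °C, 5% CO2; treated in log phase at 4 × 10⁵ cells/mL for 24 h at 37 °C, 5% CO2. Viability by flow cytometry with propidium iodide exclusion; IC50 reported.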

The subject of data set [4] is Leishmania infantum. Description: Leishmanicidal activity against amastigote stage of Leishmania infantum expressing GFP infected in human THP1 cells after 48 hrs by flow cytometric analysis. In kind it is functional, organism-based. Particulars: THP-1, 48 h. A digest of the protocol:
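THP-1 cells seeded at 120.000 cells/mL, differentiated to macrophages for 24 h with 10 ng/mL PMA in RPMI-1640, then infected with 1.2 × 10⁶ eGFP-expressing amastigotes per well; free parasites removed after 4 h. After 48 h drug treatment, cells washed with PBS, detached with TrypLE, and infection rate read by flow cytometry.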

Each structure is given as a SMILES string.

For orientation: IC50 means the concentration that gives 50% inhibition. The low end stands for greater potency in that assay, the high end for weaker potency in that assay. With `O=S(=O)(Nc1ccc([Se][Se]c2ccc(NS(=O)(=O)c3ccccc3)cc2)cc1)c1ccccc1`, in data set [1], the selectivity ratio amounted to 7.3. Further, the IC50 in data set [2] was determined as 1.64 µM; in data set [3] it was 11.9 µM.

Take `Cc1ccc(S(=O)(=O)Nc2ccc([Se][Se]c3ccc(NS(=O)(=O)c4ccc(C)cc4)cc3)cc2)cc1`: the selectivity ratio in data set [1] was above 18. For the same molecule, the results for the half-inhibitory concentration (IC50) in data set [2], in data set [4] and in data set [3] were 1.4 µM, 4.1 µM and above 25 µM, respectively.

On to `COc1ccc(S(=O)(=O)Nc2ccc([Se][Se]c3ccc(NS(=O)(=O)c4ccc(OC)cc4)cc3)cc2)cc1`, for which the selectivity ratio in data set [1] is 14. Moreover, the IC50 in data set [2] is 1.3 µM; in data set [3], 18.1 µM.

Consider `N#Cc1ccc(S(=O)(=O)Nc2ccc([Se][Se]c3ccc(NS(=O)(=O)c4ccc(C#N)cc4)cc3)cc2)cc1`, for which the selectivity ratio in data set [1] turned out to be 2. Also, the results for the IC50 in data set [2] and in data set [3] were 1.76 µM and 3.6 µM, respectively.

`O=[N+]([O-])c1ccc(S(=O)(=O)Nc2ccc([Se][Se]c3ccc(NS(=O)(=O)c4ccc([N+](=O)[O-])cc4)cc3)cc2)cc1`: the selectivity ratio in data set [1] came to 4.6. The figures for the IC50 in data set [2] and in data set [3] were 3.74 µM and 17.1 µM, respectively.

For `O=S(=O)(Nc1ccc([Se][Se]c2ccc(NS(=O)(=O)c3ccc(C(F)(F)F)cc3)cc2)cc1)c1ccc(C(F)(F)F)cc1`, the selectivity ratio in data set [1] is 9.5. Moreover, the IC50 is 2.01 µM in data set [2] and 19.1 µM in data set [3].

Turning to `O=S(=O)(Nc1ccc([Se][Se]c2ccc(NS(=O)(=O)c3ccc(F)cc3)cc2)cc1)c1ccc(F)cc1`, in data set [1], the selectivity ratio was above 17. Also, the IC50 was 1.47 µM in data set [2], 2.8 µM in data set [4] and above 25 µM in data set [3].

Consider `O=S(=O)(Nc1ccc([Se][Se]c2ccc(NS(=O)(=O)c3ccc(Cl)cc3)cc2)cc1)c1ccc(Cl)cc1`, for which, in data set [1], the selectivity ratio is above 7. The values for the IC50 in data set [2] and in data set [3] were 3.63 µM and above 25 µM, respectively.

Take `O=S(=O)(Nc1ccc([Se][Se]c2ccc(NS(=O)(=O)c3ccc(Br)cc3)cc2)cc1)c1ccc(Br)cc1`: the selectivity ratio in data set [1] came to 2. Besides, the IC50 in data set [2] was determined as 2.8 µM; in data set [3], 5.2 µM.

Regarding `O=S(=O)(Nc1ccc([Se][Se]c2ccc(NS(=O)(=O)c3ccccc3F)cc2)cc1)c1ccccc1F`, the selectivity ratio in data set [1] was determined as 10.7. For the same molecule, the IC50 in data set [2] stood at 1.66 µM; in data set [3] it was 17.8 µM.

For `O=S(=O)(Nc1ccc([Se][Se]c2ccc(NS(=O)(=O)c3ccccc3Cl)cc2)cc1)c1ccccc1Cl`, the selectivity ratio in data set [1] turned out to be 15. The half-inhibitory concentration (IC50) in data set [2] was 1.17 µM; in data set [3], 17.4 µM.

For `O=S(=O)(Nc1ccc([Se][Se]c2ccc(NS(=O)(=O)c3ccc(-c4ccccc4)cc3)cc2)cc1)c1ccc(-c2ccccc2)cc1`, the selectivity ratio in data set [1] was above 2. Moreover, the values for the IC50 in data set [2] and in data set [3] were 13.8 µM and above 25 µM, respectively.

`O=S(=O)(Nc1ccc([Se][Se]c2ccc(NS(=O)(=O)c3ccc4ccccc4c3)cc2)cc1)c1ccc2ccccc2c1`: in data set [1], the selectivity ratio is above 4.4. For the same molecule, the IC50 in data set [2] is 5.65 µM; in data set [3], above 25 µM.

As for `O=S(=O)(Nc1ccc([Se][Se]c2ccc(NS(=O)(=O)c3cccc4cccnc34)cc2)cc1)c1cccc2cccnc12`, the selectivity ratio in data set [1] was above 30. The IC50 in data set [2] was 0.83 µM; in data set [4] it was 6.2 µM; in data set [3], above 25 µM.

On to `O=S(=O)(Nc1ccc([Se][Se]c2ccc(NS(=O)(=O)c3cccs3)cc2)cc1)c1cccs1`, for which the selectivity ratio in data set [1] was 5.6. The results for the IC50 in data set [2] and in data set [3] were 1.54 µM and 8.6 µM, respectively.

With `Cn1ccnc1S(=O)(=O)Nc1ccc([Se][Se]c2ccc(NS(=O)(=O)c3nccn3C)cc2)cc1`, the selectivity ratio in data set [1] worked out at 4. Further, the IC50 in data set [2] amounted to 1.05 µM; in data set [3] it was 4.4 µM.

Turning to `CCCCCCCCCCCCCCCCCCOCC(COP(=O)([O-])OCC[N+](C)(C)C)OC` (stereo not given) [EDELFOSINE], the selectivity ratio in data set [1] is 6. The IC50 amounted to 3.1 µM in data set [4] and 4.9 µM in data set [3].

On to `CCCCCCCCCCCCCCCCOP(=O)([O-])OCC[N+](C)(C)C` [MILTEFOSINE], for which, in data set [1], the selectivity ratio worked out at 7.
